Experimental data reported in ChEMBL document CHEMBL3232980, “Studies on the antiproliferative effects of tropolone derivatives in Jurkat T-lymphocyte cells” (2014).
Calls of active or inactive are those of the source. No cut-off for these calls is given here.

How the values were obtained:
Jurkat [1] = assay: Cell cycle arrest in human Jurkat cells assessed as accumulation at G1-phase at 10 uM after 12 hrs by propidium iodide staining-based flow cytometric analysis (reference value: 65%); assay type: functional
Jurkat [2] = assay: Induction of apoptosis in human Jurkat cells assessed as caspase 3/7 activation at 10 uM after 12 hrs by luminescence assay (reference value: 69,935 +/- 7003.63 no unit); assay type: functional
Jurkat [3] = assay: Cell cycle arrest in human Jurkat cells assessed as accumulation at G1-phase at 10 uM after 24 hrs by propidium iodide staining-based flow cytometric analysis (reference value: 60.90%); assay type: functional
Jurkat [4] = assay: Induction of apoptosis in human Jurkat cells assessed as caspase 8 responsive cells level at 10 uM after 24 hrs by FACS flow cytometric analysis (reference value: 0.32%); assay type: functional
Jurkat [5] = assay: Induction of apoptosis in human Jurkat cells assessed as caspase 3/7 activation at 10 uM after 24 hrs by luminescence assay (reference value: 136,627 +/- 31846.96 no unit); assay type: functional
Jurkat [6] = assay: Induction of apoptosis in human Jurkat cells assessed as viable cells at 10 uM after 24 hrs by annexin V-FITC/propidium iodide staining-based FACS flow cytometric analysis (reference value: 99.3%); assay type: functional; conditions: read-out: Activity
Method in brief: (§1)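 About 1 × 10^6 log-phase Jurkat cells treated in 6-well plates; untreated controls. Cells washed in cold PBS and resuspended in annexin-binding buffer (10 mM HEPES, 140 mM NaCl, 2.5 mM CaCl2, pH 7.4). Stained with FITC-annexin V plus propidium iodide, then gated by flow cytometry: live (AnnV−/PI−), early apoptotic (AnnV+/PI−), late apoptotic/necrotic (AnnV+/PI+).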

Jurkat [7] = assay: Induction of apoptosis in human Jurkat cells assessed as cell death at 10 uM after 24 hrs by annexin V-FITC/propidium iodide staining-based FACS flow cytometric analysis (reference value: 0.348%); assay type: functional
Method in brief: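 ~1×10^6 log-phase Jurkat cells (RPMI 1640, 10% FBS, pen/strep, L-glutamine) treated in 6-well plates; untreated wells as controls. Cells washed in cold PBS and resuspended in annexin-binding buffer (10 mM HEPES, 140 mM NaCl, 2.5 mM CaCl2, pH 7.4). Stained with fluorescein-annexin V plus PI and read by flow cytometry. Gates: live A−/PI−, early apoptotic A+/PI−, late apoptotic/necrotic A+/PI+.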

Jurkat [8] = assay: Cell cycle arrest in human Jurkat cells assessed as accumulation at G0/G1-phase at 10 uM after 24 hrs by propidium iodide staining-based flow cytometric analysis (reference value: 2.39%); assay type: functional
Jurkat [9] = assay: Induction of apoptosis in human Jurkat cells assessed as late apoptotic cells at 10 uM after 24 hrs by annexin V-FITC/propidium iodide staining-based FACS flow cytometric analysis (reference value: 0.0401%); assay type: functional; method in brief: as §1
Jurkat [10] = assay: Cell cycle arrest in human Jurkat cells assessed as accumulation at G2/M-phase at 10 uM after 24 hrs by propidium iodide staining-based flow cytometric analysis (reference value: 14.30%); assay type: functional
Jurkat [11] = assay: Cell cycle arrest in human Jurkat cells assessed as accumulation at S-phase at 10 uM after 36 hrs by propidium iodide staining-based flow cytometric analysis (reference value: 23%); assay type: functional
Jurkat [12] = assay: Cell cycle arrest in human Jurkat cells assessed as accumulation at G2/M-phase at 10 uM after 36 hrs by propidium iodide staining-based flow cytometric analysis (reference value: 14.20%); assay type: functional
Jurkat [13] = assay: Cell cycle arrest in human Jurkat cells assessed as accumulation at G2/M-phase at 10 uM after 12 hrs by propidium iodide staining-based flow cytometric analysis (reference value: 10%); assay type: functional
Jurkat [14] = assay: Cell cycle arrest in human Jurkat cells assessed as accumulation at G1-phase at 10 uM after 36 hrs by propidium iodide staining-based flow cytometric analysis (reference value: 59.10%); assay type: functional
Jurkat [15] = assay: Induction of apoptosis in human Jurkat cells assessed as caspase 3/7 activation at 10 uM after 48 hrs by luminescence assay (reference value: 109,510 +/- 4710.453 no unit); assay type: functional
Jurkat [16] = assay: Cell cycle arrest in human Jurkat cells assessed as accumulation at S-phase at 10 uM after 24 hrs by propidium iodide staining-based flow cytometric analysis (reference value: 20.90%); assay type: functional
[17] = target: T1, Histone deacetylase (Homo sapiens) (UniProt Q13547+O15379+Q9UBN7+Q92769+Q9UQL6+Q8WUI4+Q9BY41+Q96DB2+P56524+Q9UKV0+Q969S8); conditions: Jurkat
Jurkat [18] = assay: Cell cycle arrest in human Jurkat cells assessed as accumulation at S-phase at 10 uM after 12 hrs by propidium iodide staining-based flow cytometric analysis (reference value: 19.5%); assay type: functional
Jurkat [19] = assay: Cell cycle arrest in human Jurkat cells assessed as accumulation at G0/G1-phase at 10 uM after 12 hrs by propidium iodide staining-based flow cytometric analysis (reference value: 4.16%); assay type: functional
[20] = target: T1, Histone deacetylase (Homo sapiens); conditions: Jurkat, at 10 µM
Jurkat [21] = assay: Induction of apoptosis in human Jurkat cells assessed as early apoptotic cells at 10 uM after 24 hrs by annexin V-FITC/propidium iodide staining-based FACS flow cytometric analysis (reference value: 0.32%); assay type: functional; method in brief: as §1
Jurkat [22] = assay: Cell cycle arrest in human Jurkat cells assessed as accumulation at G0/G1-phase at 10 uM after 36 hrs by propidium iodide staining-based flow cytometric analysis (reference value: 1.80%); assay type: functional
[23] = target: T1, Histone deacetylase (Homo sapiens); conditions: Jurkat; remark: listed apart in the source
Jurkat [24] = assay: Induction of apoptosis in human Jurkat cells assessed as caspase 3/7 activation at 10 uM after 6 hrs by luminescence assay (reference value: 59,417 +/- 10002.74 no unit); assay type: functional
Jurkat [25] = assay: Increase in p21 protein expression in human Jurkat cells at 10 to 50 uM after 24 hrs by FACS flow cytometric analysis; assay type: functional, cell-based
Method in brief: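 Jurkat cells (~1 × 10^6, log phase) treated 24 h at 10 or 50 µM; no-inhibitor controls. Fixed in 4% PFA for 20 min, held overnight at 4°C in 5% BSA/PBS, permeabilized with 0.5% Triton X-100, blocked with 10% goat serum. Stained with anti-p21 (1:100) and FITC secondary (1:1000). Read-out was geometric mean fluorescence intensity by flow cytometry.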

Jurkat [26] = assay: Increase in p21 mRNA level in human Jurkat cells at 10 to 50 uM after 24 hrs by quantitative RT-PCR analysis; assay type: functional, cell-based
Method in brief: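 Roughly 5 × 10^6 Jurkat cells treated 24 h at 10 and 50 µM; untreated cells served as controls. RNA extracted with Trizol, and 2 µg reverse-transcribed. p21 and beta-actin quantified by TaqMan real-time PCR, run in triplicate.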

Structure (SMILES) | Activity (Jurkat [1]) [%] | RLU (Jurkat [2]) | Activity (Jurkat [3]) [%] | Activity (Jurkat [4]) [%] | RLU (Jurkat [5]) | viability at 10 µM (Jurkat [6]) [%] | Activity (Jurkat [7]) [%] | Activity (Jurkat [8]) [%] | Activity (Jurkat [9]) [%] | Activity (Jurkat [10]) [%] | Activity (Jurkat [11]) [%] | Activity (Jurkat [12]) [%] | Activity (Jurkat [13]) [%] | Activity (Jurkat [14]) [%] | RLU (Jurkat [15]) | Activity (Jurkat [16]) [%] | Activity (Jurkat [18]) [%] | Activity (Jurkat [19]) [%] | Activity (Jurkat [21]) [%] | Activity (Jurkat [22]) [%] | further results
O=c1cc(-c2ccccc2)cccc1O | 71.5 | 110650 | 66.5 | 0.4 | 80438 | 99.4 | 0.186 | 13.9 | 0.0285 | 2.58 | 14.6 | 4.35 | 1.25 | 65.9 | 71048 | 15.8 | 10.2 | 16.3 | 0.4 | 13.4 | Flu intensity [17]: 2.12; inhibition [20]: inactive; Flu intensity [23]: 24; RLU (Jurkat [24]): 73949
O=c1c(O)ccccc1-c1ccccc1 | 64.3 | 97513 | 70.2 | 0.43 | 76948 | 98.9 | 0.513 | 13.9 | 0.158 | 1.81 | 13.3 | 2.97 | 1.39 | 64.2 | 105357 | 13.3 | 11.1 | 22.3 | 0.434 | 18.5 | Activity (Jurkat [25]): Active; Flu intensity [17]: 13.7; inhibition [20]: inactive; Activity (Jurkat [26]): inactive; Flu intensity [23]: 24.6; RLU (Jurkat [24]): 88661
O=C(CCCCCCC(=O)Nc1ccccc1)NO [VORINOSTAT] | 25.9 | 157988 | 7.46 | 35.9 | 125484 | 62.6 | 1.03 | 48.9 | 0.412 | 12.3 | 15.6 | 14.9 | 19.7 | 6.9 | 95463 | 19.9 | 31.6 | 20.4 | 35.9 | 60.8 | RLU (Jurkat [24]): 53518
